ChEMBL document CHEMBL4689842, “EUbOPEN Chemogenomics Library wave 1” (2021)

What was measured:
U2OS = assay: Multiplex assay against U2OS; type: toxicity, cell-based; settings: human
Procedure, shortened: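 Live cells were stained at seeding with Hoechst33342, BioTracker Green Microtubule Cytoskeleton Dye, MitoTracker Red and Annexin V Alexa Fluor 680. Following compound addition, they were imaged on a CQ1 microscope at 37°C and 5% CO2 and gated by CellPathfinder machine learning into Hoechst high-intensity objects or normal cells, with normal cells split into healthy, pyknosed or fragmented nuclei and pyknosed cells into mitotic or apoptotic. Tubulin, mitochondrial-mass and membrane-permeability phenotypes are per cents of healthy-nucleus cells.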

HEK-293T = assay: Incucyte cell viability with HEK293T; type: toxicity, cell-based; settings: human, 10 µM, compound concentration 10 uM; note: filed as whole numbers so only -1 and 0 and 1 occur
[1] = 12 h, 1 µM, compound concentration 1 uM, replicate 1
[2] = 12 h, 1 µM, compound concentration 1 uM, replicate 2
[3] = 12 h, 10 µM, compound concentration 10 uM, replicate 1
[4] = 12 h, 10 µM, compound concentration 10 uM, replicate 2
[5] = 24 h, 1 µM, compound concentration 1 uM, replicate 1
[6] = 24 h, 1 µM, compound concentration 1 uM, replicate 2
[7] = 24 h, 10 µM, compound concentration 10 uM, replicate 1
[8] = 24 h, 10 µM, compound concentration 10 uM, replicate 2
[9] = 48 h, 1 µM, compound concentration 1 uM, replicate 1
[10] = 48 h, 1 µM, compound concentration 1 uM, replicate 2
[11] = 48 h, 10 µM, compound concentration 10 uM, replicate 1
[12] = 48 h, 10 µM, compound concentration 10 uM, replicate 2

## N#CCNC(=O)c1ccc(-c2ccnc(Nc3ccc(N4CCOCC4)cc3)n2)cc1 [MOMELOTINIB]
U2OS; [1]
  Population Apoptotic (%): 70%
  Population Fragmented Nuclei (%): 12%
  Population Healthy Nuclei (%): 77%
  Population Hoechst High Intensity Objects (%): 5%
  Population Membrane Permeable-Phenotype (%): 9%
  Population Mitochondria Different-Phenotype (%): 6%
  Population Mitotic Cells (%): 29%
  Population Normal (%): 94%
  Population Pyknosed Nuclei (%): 10%
  Population Tubulin-Different-Phenotype (%): 18%
  Total Cell Count: 3583
U2OS; [2]
  Population Apoptotic (%): 60%
  Population Fragmented Nuclei (%): 1%
  Population Healthy Nuclei (%): 88%
  Population Hoechst High Intensity Objects (%): 8%
  Population Membrane Permeable-Phenotype (%): 2%
  Population Mitochondria Different-Phenotype (%): 13%
  Population Mitotic Cells (%): 40%
  Population Normal (%): 91%
  Population Pyknosed Nuclei (%): 9%
  Population Tubulin-Different-Phenotype (%): 11%
  Total Cell Count: 3119
U2OS; [3]
  Population Apoptotic (%): 44%
  Population Fragmented Nuclei (%): 18%
  Population Healthy Nuclei (%): 57%
  Population Hoechst High Intensity Objects (%): 6%
  Population Membrane Permeable-Phenotype (%): 10%
  Population Mitochondria Different-Phenotype (%): 20%
  Population Mitotic Cells (%): 55%
  Population Normal (%): 93%
  Population Pyknosed Nuclei (%): 23%
  Population Tubulin-Different-Phenotype (%): 20%
  Total Cell Count: 180
U2OS; [4]
  Population Apoptotic (%): 13%
  Population Fragmented Nuclei (%): 27%
  Population Healthy Nuclei (%): 47%
  Population Hoechst High Intensity Objects (%): 10%
  Population Membrane Permeable-Phenotype (%): 0%
  Population Mitochondria Different-Phenotype (%): 6%
  Population Mitotic Cells (%): 86%
  Population Normal (%): 89%
  Population Pyknosed Nuclei (%): 24%
  Population Tubulin-Different-Phenotype (%): 6%
  Total Cell Count: 56
U2OS; [5]
  Population Apoptotic (%): 42%
  Population Fragmented Nuclei (%): 14%
  Population Healthy Nuclei (%): 78%
  Population Hoechst High Intensity Objects (%): 3%
  Population Membrane Permeable-Phenotype (%): 10%
  Population Mitochondria Different-Phenotype (%): 9%
  Population Mitotic Cells (%): 57%
  Population Normal (%): 96%
  Population Pyknosed Nuclei (%): 7%
  Population Tubulin-Different-Phenotype (%): 17%
  Total Cell Count: 3609
U2OS; [6]
  Population Apoptotic (%): 66%
  Population Fragmented Nuclei (%): 7%
  Population Healthy Nuclei (%): 86%
  Population Hoechst High Intensity Objects (%): 10%
  Population Membrane Permeable-Phenotype (%): 6%
  Population Mitochondria Different-Phenotype (%): 15%
  Population Mitotic Cells (%): 33%
  Population Normal (%): 89%
  Population Pyknosed Nuclei (%): 5%
  Population Tubulin-Different-Phenotype (%): 8%
  Total Cell Count: 3108
U2OS; [7]
  Population Apoptotic (%): 61%
  Population Fragmented Nuclei (%): 20%
  Population Healthy Nuclei (%): 46%
  Population Hoechst High Intensity Objects (%): 8%
  Population Membrane Permeable-Phenotype (%): 13%
  Population Mitochondria Different-Phenotype (%): 20%
  Population Mitotic Cells (%): 38%
  Population Normal (%): 91%
  Population Pyknosed Nuclei (%): 33%
  Population Tubulin-Different-Phenotype (%): 20%
  Total Cell Count: 194
U2OS; [8]
  Population Apoptotic (%): 45%
  Population Fragmented Nuclei (%): 31%
  Population Healthy Nuclei (%): 52%
  Population Hoechst High Intensity Objects (%): 5%
  Population Membrane Permeable-Phenotype (%): 28%
  Population Mitochondria Different-Phenotype (%): 34%
  Population Mitotic Cells (%): 54%
  Population Normal (%): 94%
  Population Pyknosed Nuclei (%): 16%
  Population Tubulin-Different-Phenotype (%): 14%
  Total Cell Count: 59
U2OS; [9]
  Population Apoptotic (%): 27%
  Population Fragmented Nuclei (%): 9%
  Population Healthy Nuclei (%): 82%
  Population Hoechst High Intensity Objects (%): 3%
  Population Membrane Permeable-Phenotype (%): 2%
  Population Mitochondria Different-Phenotype (%): 18%
  Population Mitotic Cells (%): 72%
  Population Normal (%): 96%
  Population Pyknosed Nuclei (%): 7%
  Population Tubulin-Different-Phenotype (%): 19%
  Total Cell Count: 3211
U2OS; [10]
  Population Apoptotic (%): 100%
  Population Fragmented Nuclei (%): 7%
  Population Healthy Nuclei (%): 89%
  Population Hoechst High Intensity Objects (%): 2%
  Population Membrane Permeable-Phenotype (%): 8%
  Population Mitochondria Different-Phenotype (%): 17%
  Population Mitotic Cells (%): 0%
  Population Normal (%): 97%
  Population Pyknosed Nuclei (%): 2%
  Population Tubulin-Different-Phenotype (%): 22%
  Total Cell Count: 3226
U2OS; [11]
  Population Apoptotic (%): 72%
  Population Fragmented Nuclei (%): 29%
  Population Healthy Nuclei (%): 26%
  Population Hoechst High Intensity Objects (%): 4%
  Population Membrane Permeable-Phenotype (%): 20%
  Population Mitochondria Different-Phenotype (%): 20%
  Population Mitotic Cells (%): 27%
  Population Normal (%): 95%
  Population Pyknosed Nuclei (%): 43%
  Population Tubulin-Different-Phenotype (%): 25%
  Total Cell Count: 241
U2OS; [12]
  Population Apoptotic (%): 53%
  Population Fragmented Nuclei (%): 33%
  Population Healthy Nuclei (%): 44%
  Population Hoechst High Intensity Objects (%): 11%
  Population Membrane Permeable-Phenotype (%): 26%
  Population Mitochondria Different-Phenotype (%): 38%
  Population Mitotic Cells (%): 46%
  Population Normal (%): 88%
  Population Pyknosed Nuclei (%): 22%
  Population Tubulin-Different-Phenotype (%): 26%
  Total Cell Count: 71
HEK-293T; 0 h, replicate number 1, timepoint 0 hours
  Growth Rate: 0
HEK-293T; 18 h, replicate number 1, timepoint 18 hours
  Growth Rate: 0
HEK-293T; 18 h, replicate number 2, timepoint 18 hours
  Growth Rate: 1
HEK-293T; 24 h, replicate number 1, timepoint 24 hours
  Growth Rate: 0
